Measured values taken from ChEMBL document CHEMBL2163204, “Synthesis and nicotinic acetylcholine receptor in vitro and in vivo pharmacological properties of 2'-fluoro-3'-(substituted phenyl)deschloroepibatidine analogues of 2'-fluoro-3'-(4-nitrophenyl)deschloroepibatidine” (J Med Chem, 2012).
pIC50, pKi: −log10 of the molar value.

What was measured:
[1] = target: T1, Neuronal acetylcholine receptor; alpha4/beta2 (Rattus norvegicus) (UniProt P09483+P12390); experiment: Agonist activity at rat alpha4beta2 nAChR expressed in Xenopus laevis oocytes at 100 uM after 2 to 6 days by two electrode voltage clamp assay relative to acetylcholine; format: functional, cell-based; details: Oocyte
Mus musculus [2] = experiment: Antinociception activity in sc dosed mouse after 5 mins by tail-flick method
[3] = target: T2, Neuronal acetylcholine receptor; alpha3/beta4 (Rattus norvegicus) (UniProt P04757+P12392); experiment: Agonist activity at rat alpha3beta4 nAChR expressed in Xenopus laevis oocytes at 100 uM after 2 to 6 days by two electrode voltage clamp assay relative to acetylcholine; format: functional, cell-based; details: Oocyte
Outline: (§1)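 Two-electrode voltage clamp on Xenopus oocytes injected with rat subunit cRNA (α3β4 at 1:1 molar ratio), incubated at 19 °C in modified Barth's saline (pH 7.6). Oocytes perfused with ND96 (pH 7.5) at 20–25 °C. 100 µM compound applied for 15 s (α3β4) or 5 s (α7), 3-min washes. Response compared with the mean of three preceding ACh applications and expressed as % of maximal ACh response.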

Mus musculus [4] = experiment: Antinociception activity in sc dosed mouse assessed as reaction time taken for jumping or licking paws after 5 mins by hot plate method
Mus musculus [5] = experiment: Effect on hypothermia in sc dosed mouse assessed as variation in rectal temperature measured after 30 mins by thermister probe based method; format: functional; details: 0.5 h
Outline: (§2)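 Rectal temperature measured by thermistor probe inserted 24 mm, before and 30 min after s.c. saline or compound. Change computed for each mouse. Room temperature 21–24 °C.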

Mus musculus [6] = experiment: Effect on spontaneous locomotor activity in sc dosed mouse after 5 mins by photocell based method; format: functional
Outline: (§3)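 Mice put into photocell activity cages 5 min after s.c. saline or compound. Beam interruptions counted over the next 10 min.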

[7] = target: Neuronal acetylcholine receptor subunit alpha-7 (Rattus norvegicus) (UniProt Q05941); experiment: Agonist activity at rat alpha7 nAChR expressed in Xenopus laevis oocytes at 100 uM after 2 to 6 days by two electrode voltage clamp assay relative to acetylcholine; format: functional, cell-based; details: Oocyte; outline: as §1
[8] = target: T2, Neuronal acetylcholine receptor; alpha3/beta4 (Rattus norvegicus); experiment: Antagonist activity at rat alpha3beta4 nAChR expressed in Xenopus laevis oocytes assessed as inhibition of acetylcholine-induced response at 100 uM after 2 to 6 days by two electrode voltage clamp assay; format: functional, cell-based; details: Oocyte
Outline: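 Xenopus oocytes expressing rat nAChRs (α4β2 and α3β4 subunits injected at 1:1), recorded by two-electrode voltage clamp in ND96 (pH 7.5) at 20–25 °C. […] Current compared with the mean of three preceding ACh-alone responses and given as % remaining.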

[9] = Displacement of [3H]epibatidine from rat cerebral cortex alpha4beta2* nAChR incubated for 4 hrs by liquid scintillation assay; format: tissue-based
Outline: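 Washed rat cerebral cortex membranes (3 mg wet weight) in 50 mM Tris pH 7.4 with 120 mM NaCl, 5 mM KCl, 2 mM CaCl2, 1 mM MgCl2. 4 h at room temperature. Nonspecific binding with 300 µM (–)-nicotine. Filtration on PEI-soaked GF/B. Ki from IC50 by Cheng–Prusoff.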

[10] = target: T3, Neuronal acetylcholine receptor subunit alpha-7 (Rattus norvegicus, UniProt Q05941); experiment: Antagonist activity at rat alpha7 nAChR expressed in Xenopus laevis oocytes assessed as inhibition of acetylcholine-induced response after 2 to 6 days by two electrode voltage clamp assay; format: functional, cell-based, Oocyte
Mus musculus [11] = experiment: Antinociception activity in mouse assessed as reaction time taken for jumping or licking paws at 10 mg/kg, sc after 5 mins by hot plate method; format: functional; details: route subcutaneous
Outline: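 Mice placed on a 55 °C hot plate; latency is time to jump or paw-lick. Two baseline latencies taken at least 10 min apart. Tested 5 min after s.c. dosing. %MPE computed with a 40 s maximum. Eight mice per dose.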

[12] = target: T1, Neuronal acetylcholine receptor; alpha4/beta2 (Rattus norvegicus); experiment: Antagonist activity at rat alpha4beta2 nAChR expressed in Xenopus laevis oocytes assessed as inhibition of acetylcholine-induced response at 100 uM after 2 to 6 days by two electrode voltage clamp assay; format: functional, cell-based; details: Oocyte
Outline: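 Xenopus oocytes expressing rat nAChRs (α4β2 and α3β4 subunits injected at 1:1), recorded by two-electrode voltage clamp in ND96 (pH 7.5) at 20–25 °C. Current compared with the mean of three preceding ACh-alone responses and given as % remaining.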

Mus musculus [13] = experiment: Antagonist activity in sc dosed mouse assessed as inhibition of nicotine-induced antinociception after 5 mins by hot plate method; format: functional
[14] = target: Neuronal acetylcholine receptor; alpha3/beta4 (Rattus norvegicus, UniProt P04757+P12392); experiment: Antagonist activity at rat alpha3beta4 nAChR expressed in Xenopus laevis oocytes assessed as inhibition of acetylcholine-induced response after 2 to 6 days by two electrode voltage clamp assay; format: functional, cell-based, Oocyte
Mus musculus [15] = experiment: Effect on spontaneous locomotor activity in mouse at 10 mg/kg, sc after 5 mins by photocell based method; format: functional; details: route subcutaneous; outline: as §3
Mus musculus [16] = experiment: Effect on hypothermia in mouse assessed as variation in rectal temperature at 10 mg/kg, sc measured after 30 mins by thermister probe based method; format: functional; details: route subcutaneous; outline: as §2
[17] = target: Neuronal acetylcholine receptor subunit alpha-7 (Rattus norvegicus) (UniProt Q05941); experiment: Antagonist activity at rat alpha7 nAChR expressed in Xenopus laevis oocytes assessed as inhibition of acetylcholine-induced response at 100 uM after 2 to 6 days by two electrode voltage clamp assay; format: functional, cell-based; details: Oocyte
[18] = target: Neuronal acetylcholine receptor; alpha4/beta2 (Rattus norvegicus, UniProt P09483+P12390); experiment: Antagonist activity at rat alpha4beta2 nAChR expressed in Xenopus laevis oocytes assessed as inhibition of acetylcholine-induced response after 2 to 6 days by two electrode voltage clamp assay; format: functional, cell-based, Oocyte
[19] = target: T3, Neuronal acetylcholine receptor subunit alpha-7; experiment: Displacement of [125I]iodoMLA from rat cerebral cortex alpha7 nAChR at 50 nM incubated for 2 hrs by microplate scintillation assay; format: tissue-based
Outline: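 Rat cerebral cortex membranes (3 mg wet weight) in Tris assay buffer pH 7.4. Run in triplicate, 2 h on ice. Nonspecific binding with 300 µM (–)-nicotine. Filtered onto BSA-presoaked GF/B and counted by microplate scintillation.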

Mus musculus [20] = experiment: Antagonist activity in sc dosed mouse assessed as inhibition of nicotine-induced antinociception after 5 mins by tail flick method; format: functional
Mus musculus [21] = experiment: Antinociception activity in mouse at 10 mg/kg, sc after 5 mins by tail-flick method; format: functional; details: route subcutaneous
Outline: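 Mouse tail-flick: baseline latency 2–4 s, 10 s cutoff, tested 5 min after s.c. injection. %MPE = (test−control)/(10−control)×100. Eight to twelve mice per dose.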

Mus musculus [22] = experiment: Antagonist activity in mouse assessed as inhibition of nicotine-induced antinociception at 10000 ug/kg, sc after 5 mins by hot plate method; format: functional
Mus musculus [23] = experiment: Antagonist activity in mouse assessed as inhibition of nicotine-induced antinociception at 2000 ug/kg, sc after 5 mins by hot plate method; format: functional

Sequence of Neuronal acetylcholine receptor; alpha4/beta2 (P09483 whole entry): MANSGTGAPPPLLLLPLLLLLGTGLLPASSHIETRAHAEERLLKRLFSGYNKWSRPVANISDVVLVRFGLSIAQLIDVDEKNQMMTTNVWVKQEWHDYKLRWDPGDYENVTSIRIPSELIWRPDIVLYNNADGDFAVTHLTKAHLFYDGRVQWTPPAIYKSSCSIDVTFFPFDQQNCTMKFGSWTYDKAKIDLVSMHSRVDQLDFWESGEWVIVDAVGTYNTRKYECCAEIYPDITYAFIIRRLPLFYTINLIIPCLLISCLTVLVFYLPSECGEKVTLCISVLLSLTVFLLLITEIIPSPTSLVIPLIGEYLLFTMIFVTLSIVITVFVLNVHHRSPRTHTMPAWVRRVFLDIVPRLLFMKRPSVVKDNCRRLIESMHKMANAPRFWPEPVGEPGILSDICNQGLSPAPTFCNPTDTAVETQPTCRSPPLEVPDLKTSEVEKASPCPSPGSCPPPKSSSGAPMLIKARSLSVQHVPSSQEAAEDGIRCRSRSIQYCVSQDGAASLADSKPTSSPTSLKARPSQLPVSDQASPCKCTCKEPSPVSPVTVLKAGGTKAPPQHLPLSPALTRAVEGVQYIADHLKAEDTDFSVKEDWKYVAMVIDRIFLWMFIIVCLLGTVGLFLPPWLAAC
Sequence of Neuronal acetylcholine receptor; alpha4/beta2 (P12390 whole entry): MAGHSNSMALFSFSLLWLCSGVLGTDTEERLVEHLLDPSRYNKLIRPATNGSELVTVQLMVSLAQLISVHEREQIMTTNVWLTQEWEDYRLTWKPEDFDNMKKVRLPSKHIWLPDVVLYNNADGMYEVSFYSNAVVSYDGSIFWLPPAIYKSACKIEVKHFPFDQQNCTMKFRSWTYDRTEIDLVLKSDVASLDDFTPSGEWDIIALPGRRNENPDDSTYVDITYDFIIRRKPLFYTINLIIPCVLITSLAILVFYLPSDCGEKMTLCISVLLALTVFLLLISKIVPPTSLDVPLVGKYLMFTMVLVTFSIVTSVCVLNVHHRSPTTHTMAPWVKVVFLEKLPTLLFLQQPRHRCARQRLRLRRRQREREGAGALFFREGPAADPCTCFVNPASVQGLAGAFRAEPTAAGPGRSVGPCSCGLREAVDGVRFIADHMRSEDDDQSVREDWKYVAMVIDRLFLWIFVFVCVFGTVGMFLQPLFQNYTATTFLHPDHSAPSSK
T3 sequence (Q05941 whole entry): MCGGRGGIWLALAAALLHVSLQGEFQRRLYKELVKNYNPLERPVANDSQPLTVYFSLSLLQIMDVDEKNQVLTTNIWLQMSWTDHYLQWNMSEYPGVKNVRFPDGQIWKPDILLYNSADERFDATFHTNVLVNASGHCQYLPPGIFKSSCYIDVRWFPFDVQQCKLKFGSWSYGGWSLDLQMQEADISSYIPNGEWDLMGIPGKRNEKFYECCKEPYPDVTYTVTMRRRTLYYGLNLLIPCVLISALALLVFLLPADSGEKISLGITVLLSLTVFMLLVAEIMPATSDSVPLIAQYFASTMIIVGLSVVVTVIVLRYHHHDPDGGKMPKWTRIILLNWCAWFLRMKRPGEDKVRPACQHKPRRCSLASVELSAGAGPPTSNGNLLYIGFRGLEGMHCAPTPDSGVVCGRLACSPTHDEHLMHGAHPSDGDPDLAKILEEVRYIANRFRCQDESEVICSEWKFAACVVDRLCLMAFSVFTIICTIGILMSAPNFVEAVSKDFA
Sequence of Neuronal acetylcholine receptor subunit alpha-7 (Rattus norvegicus) (Q05941 whole entry): as above
Sequence of Neuronal acetylcholine receptor; alpha3/beta4 (P04757 whole entry): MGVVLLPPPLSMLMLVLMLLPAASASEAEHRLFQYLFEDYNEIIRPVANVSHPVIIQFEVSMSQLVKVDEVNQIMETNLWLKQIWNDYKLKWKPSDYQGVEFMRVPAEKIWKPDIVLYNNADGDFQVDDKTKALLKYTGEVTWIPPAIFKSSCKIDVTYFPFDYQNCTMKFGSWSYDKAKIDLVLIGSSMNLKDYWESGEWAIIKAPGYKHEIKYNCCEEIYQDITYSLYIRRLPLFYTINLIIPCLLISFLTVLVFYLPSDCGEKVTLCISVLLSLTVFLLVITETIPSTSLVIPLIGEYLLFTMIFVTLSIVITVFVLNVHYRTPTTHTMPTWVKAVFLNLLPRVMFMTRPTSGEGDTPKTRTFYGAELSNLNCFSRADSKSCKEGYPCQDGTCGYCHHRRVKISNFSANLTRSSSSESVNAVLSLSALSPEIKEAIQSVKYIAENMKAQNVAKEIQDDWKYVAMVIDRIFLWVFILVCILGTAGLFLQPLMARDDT
Sequence of Neuronal acetylcholine receptor; alpha3/beta4 (P12392 whole entry): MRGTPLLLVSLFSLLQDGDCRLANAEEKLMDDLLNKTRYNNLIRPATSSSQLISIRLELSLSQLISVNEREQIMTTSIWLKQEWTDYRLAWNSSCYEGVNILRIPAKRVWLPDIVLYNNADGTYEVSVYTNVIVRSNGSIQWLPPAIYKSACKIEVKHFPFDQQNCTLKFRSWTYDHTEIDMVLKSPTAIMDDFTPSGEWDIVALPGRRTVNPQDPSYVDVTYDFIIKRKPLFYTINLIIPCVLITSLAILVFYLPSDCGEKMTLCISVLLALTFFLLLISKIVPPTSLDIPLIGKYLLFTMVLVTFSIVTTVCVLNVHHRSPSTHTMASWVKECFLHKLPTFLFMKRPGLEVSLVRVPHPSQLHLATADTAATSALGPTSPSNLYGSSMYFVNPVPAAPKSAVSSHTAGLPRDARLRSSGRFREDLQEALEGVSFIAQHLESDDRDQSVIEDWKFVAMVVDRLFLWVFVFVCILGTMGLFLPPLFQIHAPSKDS

| Compound | %max [1] | %max [3] | ED50 (Mus musculus [5]) | ED50 (Mus musculus [6]) | %max [7] | inhibition [8] | pKi [9] | pIC50 [10] | Activity (Mus musculus [11]) | inhibition [12] | AD50 (Mus musculus [13]) | pIC50 [14] | Activity (Mus musculus [15]) | Activity (Mus musculus [16]) | inhibition [17] | pIC50 [18] | pKi [19] | AD50 (Mus musculus [20]) | Activity (Mus musculus [21]) | also measured |
| --- | --- | --- | --- | --- | --- | --- | --- | --- | --- | --- | --- | --- | --- | --- | --- | --- | --- | --- | --- | --- |
| Clc1ccc([C@H]2CC3CCC2N3)cn1 (mixture of isomers) | 131% | 97% | 0.004 mg/kg | 0.001 mg/kg | 150% |  |  |  |  |  |  |  |  |  |  |  |  |  |  | ED50 (Mus musculus [2]): 0.006 mg/kg; ED50 (Mus musculus [4]): 0.004 mg/kg |
| Fc1ncc(C2CC3CCC2N3)cc1-c1ccc(C(F)(F)F)cc1 (racemic) | 0% | 0% |  |  | 4% | 4% | 9.36 | 5.40 | 6% | 8% | 6 mg/kg | 5.30 | 5% | 0% | 3% | 5.22 | < 5.70 |  |  |  |
| CS(=O)(=O)c1ccc(-c2cc(C3CC4CCC3N4)cnc2F)cc1 (racemic) | 0% | 0% |  |  | 3% | 25% | 9.77 |  | 1% |  | 2.6 mg/kg | 4.96 | 12% | 1% | 33% | 5.55 |  | 0.018 mg/kg | 6% |  |
| NS(=O)(=O)c1ccc(-c2cc(C3CC4CCC3N4)cnc2F)cc1 (racemic) | 0% | 0% |  |  | 1.8% | 5% | 9.03 |  | 19% | 4% | 1 mg/kg |  | 5% | 0% | 18% |  | < 5.70 | 0.0009 mg/kg |  |  |
| O=S(=O)(c1ccc(-c2cc(C3CC4CCC3N4)cnc2F)cc1)C(F)(F)F (racemic) | 0% | 1.9% |  | 4.2 mg/kg | 1.8% | 15% | 10.52 |  |  | 7% |  |  |  | 0% | 42% |  | < 5.70 | 1.6 mg/kg | 3% | inhibition in vivo at 10 mg/kg (Mus musculus [22]): 50% |
| NC(=O)c1ccc(-c2cc(C3CC4CCC3N4)cnc2F)cc1 (racemic) | 3.5% | 8% | 4.2 mg/kg |  | 17% | 36% | 9.92 | 4.46 | 60% | 6% |  | 4.46 |  |  | 54% | 5.82 | 5.73 | 0.009 mg/kg | 16% | inhibition in vivo at 2 mg/kg (Mus musculus [23]): 1% |
| O=[N+]([O-])c1ccc(-c2cc(C3CC4CCC3N4)cnc2F)cc1 (racemic) | 0% | 4% | 0.21 mg/kg | 0.22 mg/kg | 6% | 9% | 11.05 | 4.49 |  | 6% | 0.12 mg/kg | 5.10 |  |  | 55% | 5.49 | < 5.70 | 0.003 mg/kg | 5% |  |
| N#Cc1ccc(-c2cc(C3CC4CCC3N4)cnc2F)cc1 (racemic) | 0% | 6% |  |  | 3% | 17% | 9.72 | 4.01 | 18% | 8% |  | 5.15 | 0% | 0% | 49% | 4.96 | < 5.70 |  | 4% | inhibition in vivo at 10 mg/kg (Mus musculus [22]): 24% |
| c1cnc2cc3c(cc2n1)[C@@H]1CNC[C@H]3C1 [VARENICLINE] | 13% | 66% | 2.8 mg/kg | 2.1 mg/kg | 74% |  |  |  | 10% | 38% | 0.47 mg/kg |  |  |  |  |  |  | 0.0002 mg/kg | 11% |  |
